Here are results for 31 compounds from ChEMBL document CHEMBL3351539, “"On water" expedient synthesis of 3-indolyl-3-hydroxy oxindole derivatives and their anticancer activity in vitro” (Eur J Med Chem, 2014).

The term IC50 denotes the concentration needed to halve the response being measured.

The nature of test [1]: Cytotoxicity against human U937 cells assessed as growth inhibition after 24 hrs by MTT assay. The conditions noted are these: U-937, 24 h.
A further test has as its system A549. The test is described as follows: Cytotoxicity against human A549 cells assessed as growth inhibition after 24 hrs by MTT assay. The conditions noted are these: A549, 24 h. (In general: Tetrazolium dyes change colour on reduction, which living cells bring about.)
A further test concerns THP-1. The test can be described thus: Cytotoxicity against human THP1 cells assessed as growth inhibition after 24 hrs by MTT assay. The conditions noted are these: THP-1, 24 h.
The test system of test [2] is MCF7. The test is described as follows: Cytotoxicity against human MCF7 cells assessed as growth inhibition after 24 hrs by MTT assay. The conditions noted are these: MCF7, 24 h.
For test [3], the system named is U-937. The test can be described thus: Ratio of etoposide IC50 to compound IC50 for human U937 cells assessed as growth inhibition after 24 hrs by MTT assay.
For test [4], the system named is U-937. The test can be described thus: Cytotoxicity against human U937 cells assessed as shrinkage in cell size at IC50 by light microscopy. The class given is functional, cell-based. The procedure, abridged: (§1)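 U937 cells were exposed to one concentration per derivative and examined by light microscopy at 400X against untreated controls with intact cells. Cells were scored for shrinkage in cell size, nuclear condensation and formation of apoptotic bodies.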

Test [5] relates to U-937. The test is described as follows: Cytotoxicity against human U937 cells assessed as formation of apoptotic bodies at IC50 by light microscopy. It is filed as functional, cell-based. The procedure, abridged:
as §1

The test system of test [6] is U-937. The test can be described thus: Cytotoxicity against human U937 cells assessed as nuclear condensation at IC50 by light microscopy. The class given is functional, cell-based. The procedure, abridged: as §1
For test [7], the system named is MCF7. The test can be described thus: Ratio of etoposide IC50 to compound IC50 for human MCF7 cells assessed as growth inhibition after 24 hrs by MTT assay.

Each structure is given as a SMILES string. Converted amounts (≈) assume the structure as drawn. The source made the active and inactive calls. The calls are words filed in the database; no cut-off is given here.

Consider `O=C1Nc2ccc(Cl)cc2C1(O)c1c[nH]c2ccccc12` (centres undefined), for which, in test [1], the IC50 came out at 19.8 µg/mL (≈ 66.3 µM).

As for `O=C1Nc2ccc(I)cc2C1(O)c1c[nH]c2ccc(F)cc12` (centres undefined), the values for the half-inhibitory concentration (IC50) in the test with A549 and in the test on THP-1 were 43.7 µg/mL (≈ 107 µM) and 62.4 µg/mL (≈ 153 µM), respectively.

Take `O=C1N(Cc2ccccc2)c2ccccc2C1(O)c1c[nH]c2ccccc12` (centres undefined): the IC50 in test [1] worked out at 43 µg/mL (≈ 121 µM); with A549, 22.8 µg/mL (≈ 64.2 µM); in the test on THP-1 it was 64.5 µg/mL (≈ 182 µM).

With `O=C1Nc2ccc(F)cc2C1(O)c1c[nH]c2ccccc12` (centres undefined), the IC50 in [1] came to 43.7 µg/mL (≈ 155 µM).

With `COc1ccc2[nH]cc(C3(O)C(=O)Nc4ccc(F)cc43)c2c1` (centres undefined), in [1], the IC50 worked out at 55.9 µg/mL (≈ 179 µM).

Consider `Cc1ccc2c(c1)C(O)(c1c[nH]c3ccccc13)C(=O)N2` (centres undefined), for which the IC50 in [1] amounted to 83.4 µg/mL (≈ 300 µM).

As to `O=C1Nc2c(Cl)cccc2C1(O)c1c[nH]c2ccccc12` (centres undefined), the IC50 in the test on THP-1 was 86.1 µg/mL (≈ 288 µM).

Take `O=C1Nc2ccc(I)cc2C1(O)c1c[nH]c2ccccc12` (centres undefined): in test [1], the IC50 is 21.6 µg/mL (≈ 55.3 µM).

With `O=C1N(Cc2ccccc2)c2ccc(Cl)cc2C1(O)c1c[nH]c2ccccc12` (centres undefined), the IC50 in test [1] turned out to be 4.33 µg/mL (≈ 11.1 µM); in the test with MCF7 [2], 24 µg/mL (≈ 61.8 µM); in the test with A549, 18.3 µg/mL (≈ 47.1 µM); in the test on THP-1, 5.03 µg/mL (≈ 12.9 µM). In addition, the “Ratio IC50” value in the test with U-937 [3] came out at 0.5. Further, the outcome in the test on U-937 [4], with U-937 [5] and in the test with U-937 [6] was Active.

On to `O=C1Nc2ccc(Br)cc2C1(O)c1c[nH]c2ccc(Br)cc12` (centres undefined), for which the half-inhibitory concentration (IC50) in test [1] came out at 43.3 µg/mL (≈ 103 µM); in the test on MCF7 [2] it was 68.7 µg/mL (≈ 163 µM); in the test with A549 it was 25.1 µg/mL (≈ 59.5 µM); with THP-1, 86.1 µg/mL (≈ 204 µM).

As to `CN1C(=O)C(O)(c2c[nH]c3ccccc23)c2ccccc21` (centres undefined), in the test with MCF7 [2], the IC50 amounted to 49 µg/mL (≈ 176 µM).

In the case of `Cc1ccc2[nH]cc(C3(O)C(=O)Nc4ccc(I)cc43)c2c1` (centres undefined), the 50% inhibitory concentration (IC50) in test [1] is 23.1 µg/mL (≈ 57.3 µM); in the test on MCF7 [2], 84.5 µg/mL (≈ 209 µM); in the test with A549, 25.2 µg/mL (≈ 62.3 µM); with THP-1 it was 87.1 µg/mL (≈ 216 µM).

In the case of `COc1cc([C@@H]2c3cc4c(cc3[C@@H](O[C@@H]3O[C@@H]5CO[C@@H](C)O[C@H]5[C@H](O)[C@H]3O)[C@H]3COC(=O)[C@H]23)OCO4)cc(OC)c1O` [ETOPOSIDE], the IC50 came out at 6.14 µg/mL (≈ 10.4 µM) in test [1], 17.8 µg/mL (≈ 30.2 µM) in the test on MCF7 [2] and 10.7 µg/mL (≈ 18.2 µM) in the test with A549.

As to `O=C1N(Cc2ccccc2Br)c2ccccc2C1(O)c1c[nH]c2ccc(Br)cc12` (centres undefined), the IC50 in [1] was determined as 14.9 µg/mL (≈ 29.1 µM); in the test with MCF7 [2] it was 24.7 µg/mL (≈ 48.3 µM); with A549, 29.8 µg/mL (≈ 58.1 µM); in the test on THP-1 it was 6.93 µg/mL (≈ 13.5 µM).

On to `O=C1N(Cc2ccc(Br)cc2)c2ccc(Cl)cc2C1(O)c1c[nH]c2ccc(Br)cc12` (centres undefined), for which the IC50 in [1] was 12.2 µg/mL (≈ 22.2 µM); in the test with MCF7 [2], 20.4 µg/mL (≈ 37.3 µM); with A549, 18.4 µg/mL (≈ 33.6 µM); in the test with THP-1 it was 6.06 µg/mL (≈ 11.1 µM).

Turning to `Cc1ccc2[nH]cc(C3(O)C(=O)Nc4ccc(F)cc43)c2c1` (centres undefined), the IC50 in test [1] is 35.5 µg/mL (≈ 120 µM).

Turning to `O=C1N(Cc2ccccc2Cl)c2ccccc2C1(O)c1c[nH]c2ccccc12` (centres undefined), the 50% inhibitory concentration (IC50) was 15 µg/mL (≈ 38.5 µM) in test [1], 39.3 µg/mL (≈ 101 µM) in the test on MCF7 [2], 28.1 µg/mL (≈ 72.4 µM) in the test with A549 and 6.97 µg/mL (≈ 17.9 µM) in the test with THP-1.

As to `COc1ccc2[nH]cc(C3(O)C(=O)Nc4ccc(I)cc43)c2c1` (centres undefined), the 50% inhibitory concentration (IC50) in the test with THP-1 was 69.2 µg/mL (≈ 165 µM).

As for `COc1ccc2[nH]cc(C3(O)C(=O)N(Cc4ccccc4Cl)c4ccc(Cl)cc43)c2c1` (centres undefined), the IC50 in test [1] was found to be 6.07 µg/mL (≈ 13.4 µM); in the test with MCF7 [2] it was 10.8 µg/mL (≈ 23.9 µM); with A549 it was 14.1 µg/mL (≈ 31.1 µM); in the test on THP-1, 4.27 µg/mL (≈ 9.42 µM). Besides, the entries for the “Ratio IC50” value with MCF7 [7] and with U-937 [3] were 1 and 0.5, respectively. Also, the result with U-937 [4], in the test on U-937 [5] and in the test with U-937 [6] was Active.

Turning to `O=C1Nc2ccc(Cl)cc2C1(O)c1c[nH]c2ccc(Br)cc12` (centres undefined), the IC50 in test [1] was determined as 25.3 µg/mL (≈ 67 µM); in the test on MCF7 [2] it was 95.5 µg/mL (≈ 253 µM); with A549, 19.8 µg/mL (≈ 52.5 µM); with THP-1 it was 98.5 µg/mL (≈ 261 µM).

Take `O=C1Nc2ccc(F)cc2C1(O)c1c[nH]c2ccc(Br)cc12` (centres undefined): the concentration for half-maximal inhibition (IC50) with THP-1 is 76 µg/mL (≈ 210 µM).

For `COc1ccc2[nH]cc(C3(O)C(=O)N(Cc4ccccc4Cl)c4ccccc43)c2c1` (centres undefined), the IC50 in test [1] is 7.6 µg/mL (≈ 18.1 µM); with MCF7 [2], 13.4 µg/mL (≈ 32.1 µM); in the test on A549 it was 33.1 µg/mL (≈ 79 µM); in the test on THP-1 it was 5.6 µg/mL (≈ 13.4 µM). For the same compound, in the test with MCF7 [7], the “Ratio IC50” value was found to be 1.

For the compound `O=C1Nc2ccc(OC(F)(F)F)cc2C1(O)c1c[nH]c2ccc(Br)cc12` (centres undefined), the values for the 50% inhibitory concentration (IC50) in the test with MCF7 [2] and with A549 were 5.47 µg/mL (≈ 12.8 µM) and 13 µg/mL (≈ 30.4 µM), respectively. For the same compound, the “Ratio IC50” value in the test with MCF7 [7] came out at 1.

Consider `O=C1N(Cc2ccccc2Cl)c2ccc(Cl)cc2C1(O)c1c[nH]c2ccc(Br)cc12` (centres undefined), for which the IC50 turned out to be 5.31 µg/mL (≈ 10.6 µM) in test [1], 21.3 µg/mL (≈ 42.3 µM) in the test with MCF7 [2], 16.5 µg/mL (≈ 32.9 µM) in the test with A549 and 6.12 µg/mL (≈ 12.2 µM) with THP-1. For the same compound, in the test on U-937 [3], the “Ratio IC50” value amounted to 0.5.

Regarding `O=C1N(Cc2ccccc2)c2ccc(Cl)cc2C1(O)c1c[nH]c2ccc(Br)cc12` (centres undefined), the 50% inhibitory concentration (IC50) was 8.02 µg/mL (≈ 17.1 µM) in test [1], 8.64 µg/mL (≈ 18.5 µM) in the test on MCF7 [2], 13.3 µg/mL (≈ 28.5 µM) in the test on A549 and 7.12 µg/mL (≈ 15.2 µM) in the test with THP-1. In the test with MCF7 [7], the “Ratio IC50” value worked out at 1. For the same compound, the result with U-937 [4], in the test on U-937 [5] and in the test with U-937 [6] was Active.

For the compound `O=C1Nc2ccc(Br)cc2C1(O)c1c[nH]c2ccccc12` (centres undefined), the IC50 amounted to 19.3 µg/mL (≈ 56.2 µM) in [1] and 72.5 µg/mL (≈ 211 µM) in the test on A549.

As to `O=C1N(Cc2ccccc2Cl)c2ccc(Cl)cc2C1(O)c1c[nH]c2ccccc12` (centres undefined), the 50% inhibitory concentration (IC50) was found to be 4.89 µg/mL (≈ 11.6 µM) in test [1], 20.6 µg/mL (≈ 48.7 µM) in the test on MCF7 [2], 15.8 µg/mL (≈ 37.2 µM) with A549 and 7.01 µg/mL (≈ 16.6 µM) in the test on THP-1. Further, the “Ratio IC50” value with U-937 [3] came to 0.5.

Consider `O=C1N(Cc2ccccc2Cl)c2ccccc2C1(O)c1c[nH]c2ccc(Br)cc12` (centres undefined), for which the concentration for half-maximal inhibition (IC50) in test [1] came out at 7.16 µg/mL (≈ 15.3 µM); in the test with MCF7 [2], 22.3 µg/mL (≈ 47.7 µM); with A549, 16.2 µg/mL (≈ 34.5 µM); in the test on THP-1 it was 7.37 µg/mL (≈ 15.8 µM).

`O=C1Nc2ccc(OC(F)(F)F)cc2C1(O)c1c[nH]c2ccccc12` (centres undefined): the IC50 amounted to 16.8 µg/mL (≈ 48.2 µM) in test [1], 71.5 µg/mL (≈ 205 µM) in the test on MCF7 [2] and 13.7 µg/mL (≈ 39.4 µM) in the test on THP-1.

As to `COc1ccc2[nH]cc(C3(O)C(=O)Nc4ccc(Cl)cc43)c2c1` (centres undefined), the IC50 in test [1] worked out at 39.8 µg/mL (≈ 121 µM).

As to `O=C1N(Cc2ccccc2)c2ccccc2C1(O)c1c[nH]c2ccc(Br)cc12` (centres undefined), the concentration for half-maximal inhibition (IC50) in [1] was 17.1 µg/mL (≈ 39.4 µM); with MCF7 [2], 31.2 µg/mL (≈ 72.1 µM); in the test with A549, 25.1 µg/mL (≈ 57.9 µM); in the test on THP-1, 14.2 µg/mL (≈ 32.7 µM).
